NadD block = inhibitors of S. aureus NadD, primary screen, biochemical, colorimetric, uHTS. purified NadD enzyme, colorimetric absorbance read-out. 360,000 tested, 0.78% active. Nicotinate-nucleotide adenylyltransferase NadD (Staphylococcus aureus N315). AID 602399, 2012. inhibition, % at 20 µM; in the data active means inhibition above about 26%
PP1 inh = PP1-alpha phosphatase inhibitors, primary screen, counter-screen for PP5 inhibitor project, biochemical, fluorescence, OMFP substrate, single point | inhibition, % at 6.7 µM | Serine/threonine-protein phosphatase PP1-alpha catalytic subunit (Homo sapiens), P62136 | 320,000 tested, 0.9% active | purified PP1alpha;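 active means inhibition above the mean inhibition of all tested compounds plus 3 SD, computed separately for each screening campaign, cut at about 15% in these data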
Target sequence (P62136 whole entry, looked up): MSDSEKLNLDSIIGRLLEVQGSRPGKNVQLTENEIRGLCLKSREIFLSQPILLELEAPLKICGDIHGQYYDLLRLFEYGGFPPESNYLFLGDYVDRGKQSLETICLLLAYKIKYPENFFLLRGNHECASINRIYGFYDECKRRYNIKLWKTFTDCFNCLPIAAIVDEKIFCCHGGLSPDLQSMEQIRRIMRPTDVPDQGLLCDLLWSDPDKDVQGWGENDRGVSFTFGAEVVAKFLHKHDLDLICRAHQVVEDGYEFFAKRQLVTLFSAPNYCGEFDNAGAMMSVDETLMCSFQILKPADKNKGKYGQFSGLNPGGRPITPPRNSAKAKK
PP5 inh = PP5 phosphatase inhibitors, primary screen, biochemical, fluorescence; Serine/threonine-protein phosphatase 5 (Homo sapiens), P53041; purified PP5c, OMFP substrate fluorescence; inhibition, % at 6.7 µM; 320,000 tested, 0.18% active; AID 1987, 2009;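 active means inhibition above the campaign's mean inhibition across all tested compounds plus 3 SD, cut at about 9.5% in these data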;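 further: 0% = DMSO only and 100% = 100 µM cantharidin control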
Myeloid diff MLP = induction of myeloid progenitor differentiation, primary screen, cell-based, flow cytometry, MLPCN library; ER-HoxA9 myeloid progenitors, lysozyme-GFP differentiation; calls only at 10 µM; 360,000 tested, 1% active;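 active means normalized GFP-positive differentiation at or above the plate's own cutoff, the solvent-only control mean plus 3 SD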;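 further: cells exposed to compound for four days before flow analysis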
core dimer inh = inhibitors of HCV core protein dimerization, primary screen, biochemical, TR-FRET, high-throughput; TR-FRET GST/Flag-core106 dimerization, 1536-well; inhibition, % at 5 µM; 300,000 tested, 0.33% active; AID 1899, 2009;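 active means inhibition above the mean of all tested compounds plus 3 SD, set per screening campaign, cut at about 45% in these data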
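Material: GST/Flag-tagged HCV core106 proteins. Incubation: 4 h, 22.5 °C incubation. Read-out basis: inhibition (%) from 671 over 617 nm ratio. Measured by: TR-FRET, excitation 340 nm, emission 617 and 671 nm.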
Fh CTSL1 inh = Fasciola hepatica cathepsin L1 inhibitors, primary screen, counter-screen for PFM18AAP inhibitor project, biochemical, QFRET, fluorogenic peptide substrate; 300,000 tested, 0.49% active; AID 1906, 2009; inhibition, % at 5.96 µM; recombinant F. hepatica cathepsin L1, Z-Leu-Arg-MCA fluorescence;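 active means inhibition above the mean of all tested compounds plus 3 SD, set per screening campaign, cut at about 17% in these data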;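 further: 0% = plate median of test compound wells and 100% = 1 µM Z-Phe-Ala-diazomethylketone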
PP1 inh confirm = PP1 phosphatase inhibitors, confirmation, biochemical, fluorescence, OMFP substrate, triplicate; shares compounds with PP1 inh; purified PP1alpha; AID 2358, 2010; inhibition, % at 6.7 µM; 1,900 tested, 52% active;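 active means mean PP1 inhibition above a set limit taken from the earlier primary screen, cut at about 15% in these data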
PP5 counter = PP5 phosphatase inhibition by PP1 hits, confirmation, counter-screen for PP1 inhibitor project, biochemical, fluorescence, triplicate; AID 2360, 2010; 1,900 tested, 4% active; shares compounds with PP1 inh; purified PP5c, OMFP fluorescence; inhibition, % at 6.7 µM;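 active means mean PP5 inhibition over triplicate wells above about 9.5% taken from the earlier PP1 screen, limit read from the data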
* marks the source's active call; other numbers are inactive results; i = inactive; ? = inconclusive; . = no result shown. Hits are enriched below; roughly 3.1% of the tested compounds scored in any of these assays.

SMILES	NadD block	PP1 inh	PP5 inh	Myeloid diff MLP	core dimer inh	Fh CTSL1 inh	PP1 inh confirm	PP5 counter
CC1CCN(C(=O)Cn2nc(C(F)(F)F)c3c2CCCC3)CC1	0.2	34.2*	-2.0	i	1.5	8.9	-3.5	-3.9
CC(=O)N1CCN(C(=O)c2cc(S(=O)(=O)N3CCCCC3)ccc2Cl)CC1	-2.2	-5.7	-0.8	i	2.7	1.7	.	.
O=C(C1=C[C@@H]2[C@H]3C(=O)N(c4ccccc4Cl)C(=O)[C@H]3[C@@H](C(=O)c3ccc(Cl)cc3)N2C=C1)c1ccccc1	.	22.9*	3.1	.	12.7	2.6	17.9*	3.7
CCCCCCCCCCCCCCC[C@@H](O)[C@@H](N)CO	26.8	.	.	i	.	.	.	.
O=C(O)CN1C(=O)/C(=C\c2ccccc2OCc2ccc(Cl)cc2Cl)SC1=S	11.5	24.3*	0.1	i	21.1	-0.2	20.7*	-0.5
COCCCn1c(SC(C)C(=O)Nc2c(C)n(C)n(-c3ccccc3)c2=O)n[nH]c1=O (stereo not given)	-0.2	.	.	i	.	.	.	.
COc1ccc(Cc2nnc(SCC(=O)c3c(N)n(C4CC4)c(=O)[nH]c3=O)o2)cc1	6.3	0.5	0.3	i	.	.	.	.
CCN(CC)S(=O)(=O)c1ccc(Cl)c(C(=O)NNC(=O)c2csc(N3CCOCC3)n2)c1	-2.0	.	.	i	.	.	.	.
Cc1cc(C)n2c(Nc3c(C)cccc3C)c(CC(C)C)nc2n1	4.0	.	.	i	.	.	.	.
COC(=O)[C@@H](NC(=O)NCc1cccs1)C(C)C	-4.9	0.9	-0.9	i	-0.3	-0.9	.	.
CC(=O)c1ccc(-n2c(=O)[nH]c(=O)c3c(N)c(C(=O)c4ccc(Cl)cc4)sc32)cc1	22.9	39.7*	-0.7	i	21.2	8.6	28.1*	-3.4
O=c1[nH]c(C2CCN(S(=O)(=O)c3ccc(C(F)(F)F)cc3)CC2)nc2c1nnn2Cc1ccc(F)cc1	12.1	18.7*	6.1	i	15.1	5.2	5.2	5.3
COc1ccc(Br)cc1/C=N/NC(=O)c1ccc(OC)c(OC)c1	2.8	-2.4	1.5	i	0.2	-0.1	.	.
Cc1c(COc2ccc3ccccc3c2)nnn1CC(=O)NS(=O)(=O)c1ccccc1C(F)(F)F	1.1	.	.	i	.	.	.	.
COc1ccc(CC(=O)OCC(=O)c2ccc(S(=O)(=O)N3CCCCC3)cc2)cc1	1.8	0.9	1.0	i	.	.	.	.
COc1cccc(-c2cc(N)nn2C(=O)Nc2ccc(Cl)cc2)c1	-3.8	23.1*	3.1	i	-1.9	-2.9	16.5*	7.2
O=C(Nc1cnn(Cc2ccc(F)cc2)c1)c1cnn2c(C(F)F)cc(-c3ccccc3)nc12	-2.4	0.3	1.0	i	12.9	-0.3	.	.
NC(N)=N/N=C/c1ccc(OCc2ccc(Cl)cc2)cc1	5.7	21.2*	1.2	i	-8.8	1.8	1.0	-4.3
O=Cc1cn(-c2ccccc2)nc1-c1cc2cc(O)ccc2oc1=O	1.7	28.1*	2.1	i	-1.4	0.6	18.1*	-1.6
O=C1COc2ccc(C(=O)COC(=O)/C=C/c3ccc(Br)o3)cc2N1	25.0	21.9*	0.8	i	84.3*	-15.5	25.6*	-1.3
Cn1nc(C(F)(F)F)c(-c2ccccc2)c1NC(=O)c1nccnc1C(=O)O	2.8	24.6*	1.2	i	-0.5	-2.0	-0.5	-2.7
Cc1ccc(C(=O)N/N=C/c2ccc([N+](=O)[O-])s2)cc1	0.2	-0.7	1.8	?	-4.3	3.0	.	.
CCC(=O)N1N=C(c2c(-c3ccccc3)c3cc(Cl)ccc3[nH]c2=O)CC1c1ccco1 (stereo not given)	5.2	27.1*	-0.6	i	17.4	0.7	10.1	-1.2
Cc1ccc(C)c(NC(=O)CSc2nc3nc(-c4cccs4)cc(C(F)(F)F)c3c(=O)[nH]2)c1	16.1	23.0*	3.0	i	32.6	5.3	14.3	-0.7
COc1ccc2ccccc2c1/C=N/NC(=O)c1nnn(-c2nonc2N)c1CN(C)C	0.9	6.2	1.4	i	-8.0	-2.3	.	.
SMILES	NadD block	PP1 inh	PP5 inh	Myeloid diff MLP	core dimer inh	Fh CTSL1 inh	PP1 inh confirm	PP5 counter
COc1cc(/C=C/C(=O)Nc2nc3ccc(S(=O)(=O)NC(C)C)cc3s2)cc(OC)c1OC	-4.5	25.0*	2.0	i	-2.2	-1.4	32.5*	-5.9
COc1ccc(Cc2nnc(NC(=O)Nc3ccc(F)cc3)s2)cc1	6.1	21.6*	-0.4	i	4.8	0.3	11.4	-4.7
COc1cccc(/C=N/Nc2ncnc3c2ncn3Cc2ccccc2)c1O	7.8	19.7*	2.6	i	-5.6	2.7	26.6*	-1.4
Cc1noc(C)c1C(=O)Nc1ccccc1C(=O)NCCc1ccccc1	-8.9	20.7*	3.5	i	5.0	-2.4	0.5	-2.1
COC(=O)c1ccc(CSc2nc3scc(-c4cccs4)c3c(=O)[nH]2)o1	34.1*	22.1*	0.7	i	32.6	-3.9	8.9	-2.0
CN(C)CCCN=Cc1c(-c2ccccc2)[nH]n(-c2nc3ccccc3s2)c1=O	1.6	25.8*	2.9	.	7.0	6.1	4.2	-3.2
COc1ccc(-c2csc(NC(=O)c3ccc(S(=O)(=O)N4CCc5ccccc5C4)cc3)n2)cc1	16.7	5.9	-1.2	i	27.6	3.8	.	.
CCn1cc(C(=O)O)c(=O)c2cc(F)c(N3CCN(C(=O)Nc4ccccc4)CC3)cc21	9.0	17.8*	1.4	i	3.6	5.5	11.8	-2.3
CCc1ccc(N=C2NC(=O)/C(=C/c3cc(Br)c(OCC(=O)O)c(OC)c3)S2)cc1	23.8	30.3*	0.2	i	7.9	5.9	21.1*	2.0
Cc1ccc(N(C)S(=O)(=O)c2ccc(-c3ccc(=O)[nH]n3)s2)cc1C	11.5	-1.1	2.8	i	-1.2	-1.5	.	.

Bioassay records: PubChem BioAssay, several laboratories
